A short description of data set [1]: Oral bioavailability in rat. Particulars: in vivo; call rule not given here. The data set is classed as ADME, organism-based.
The nature of data set [2]: Oral bioavailability in dog. Type of data set: ADME, organism-based, Canis lupus familiaris. Particulars: in vivo.
Data set [3] has as its target Vasopressin V2 receptor (Rattus norvegicus, UniProt Q00788). The data set is described as follows: Inhibition of rat kidney V2 receptor.
Data set [4] deals with Vasopressin V1a receptor (Rattus norvegicus, UniProt P30560). Briefly: Inhibition of rat liver V1a receptor.
Sequence of Vasopressin V1a receptor (Rattus norvegicus, UniProt P30560) (P30560 whole entry): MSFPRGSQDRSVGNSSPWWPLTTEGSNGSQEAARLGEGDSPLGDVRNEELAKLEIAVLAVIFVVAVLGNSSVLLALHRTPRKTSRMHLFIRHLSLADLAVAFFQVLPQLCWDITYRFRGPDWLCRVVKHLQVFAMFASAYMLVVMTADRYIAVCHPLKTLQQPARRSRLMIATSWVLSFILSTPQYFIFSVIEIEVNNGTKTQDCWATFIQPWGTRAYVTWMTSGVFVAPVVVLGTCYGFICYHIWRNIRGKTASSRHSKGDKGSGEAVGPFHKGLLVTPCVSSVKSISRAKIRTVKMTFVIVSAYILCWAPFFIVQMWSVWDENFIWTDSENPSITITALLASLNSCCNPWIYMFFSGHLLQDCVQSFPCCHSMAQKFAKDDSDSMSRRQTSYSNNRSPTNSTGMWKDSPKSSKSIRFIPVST
The target in data set [5] is T1, Oxytocin receptor (Rattus norvegicus, UniProt P70536).
T1 sequence (P70536 whole entry): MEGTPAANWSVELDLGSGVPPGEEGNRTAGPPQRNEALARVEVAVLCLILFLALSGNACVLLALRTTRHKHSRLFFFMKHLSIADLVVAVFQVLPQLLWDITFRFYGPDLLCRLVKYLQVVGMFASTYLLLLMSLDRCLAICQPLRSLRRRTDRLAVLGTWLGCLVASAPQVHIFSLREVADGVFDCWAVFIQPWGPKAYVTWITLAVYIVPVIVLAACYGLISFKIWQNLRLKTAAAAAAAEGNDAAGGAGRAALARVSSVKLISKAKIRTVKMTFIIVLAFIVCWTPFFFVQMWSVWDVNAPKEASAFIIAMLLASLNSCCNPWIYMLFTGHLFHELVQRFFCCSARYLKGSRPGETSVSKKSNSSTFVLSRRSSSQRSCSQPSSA
Briefly: Inhibition of rat uterus OT receptor.

Data set [6] addresses Vasopressin V1a receptor (Homo sapiens, UniProt P37288). Briefly: Binding affinity to human liver V1A receptor.
A further data set has as its target T2, Vasopressin V1b receptor (Homo sapiens, UniProt P47901).
T2 sequence (P47901 whole entry): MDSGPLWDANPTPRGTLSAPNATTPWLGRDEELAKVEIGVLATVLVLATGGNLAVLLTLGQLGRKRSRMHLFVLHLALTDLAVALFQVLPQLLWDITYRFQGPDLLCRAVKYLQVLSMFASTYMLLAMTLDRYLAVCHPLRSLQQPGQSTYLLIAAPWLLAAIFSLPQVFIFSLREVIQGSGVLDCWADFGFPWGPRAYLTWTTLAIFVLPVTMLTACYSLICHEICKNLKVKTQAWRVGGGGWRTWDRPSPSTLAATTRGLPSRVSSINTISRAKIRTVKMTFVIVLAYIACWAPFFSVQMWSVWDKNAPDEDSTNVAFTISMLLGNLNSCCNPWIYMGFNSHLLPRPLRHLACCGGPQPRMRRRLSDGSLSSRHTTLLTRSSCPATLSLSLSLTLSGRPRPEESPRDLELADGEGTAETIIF
Briefly: Binding affinity to V1B receptor (unknown origin). Summed up: (§1)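 Ki values in nM from human receptor binding assays run by the NIMH Psychoactive Drug Screening Program.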

For data set [7], the target named is Vasopressin V2 receptor (Homo sapiens, UniProt P30518). The data set is described as follows: Binding affinity to human V2 receptor. An outline of the steps: as §1
Sequence of Vasopressin V2 receptor (Homo sapiens, UniProt P30518) (P30518 whole entry): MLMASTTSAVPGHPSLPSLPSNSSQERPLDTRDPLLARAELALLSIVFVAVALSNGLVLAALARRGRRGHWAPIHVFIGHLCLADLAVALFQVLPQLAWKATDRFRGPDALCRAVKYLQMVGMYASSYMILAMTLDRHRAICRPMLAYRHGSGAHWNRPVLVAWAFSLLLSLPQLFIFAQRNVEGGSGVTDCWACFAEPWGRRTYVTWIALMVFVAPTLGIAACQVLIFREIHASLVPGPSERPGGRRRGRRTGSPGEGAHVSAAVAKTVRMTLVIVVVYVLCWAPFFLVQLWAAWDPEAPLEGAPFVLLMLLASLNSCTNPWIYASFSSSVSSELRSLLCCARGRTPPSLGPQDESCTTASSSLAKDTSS
The target of data set [8] is T3, Oxytocin receptor (Homo sapiens, UniProt P30559).
T3 sequence (P30559 whole entry): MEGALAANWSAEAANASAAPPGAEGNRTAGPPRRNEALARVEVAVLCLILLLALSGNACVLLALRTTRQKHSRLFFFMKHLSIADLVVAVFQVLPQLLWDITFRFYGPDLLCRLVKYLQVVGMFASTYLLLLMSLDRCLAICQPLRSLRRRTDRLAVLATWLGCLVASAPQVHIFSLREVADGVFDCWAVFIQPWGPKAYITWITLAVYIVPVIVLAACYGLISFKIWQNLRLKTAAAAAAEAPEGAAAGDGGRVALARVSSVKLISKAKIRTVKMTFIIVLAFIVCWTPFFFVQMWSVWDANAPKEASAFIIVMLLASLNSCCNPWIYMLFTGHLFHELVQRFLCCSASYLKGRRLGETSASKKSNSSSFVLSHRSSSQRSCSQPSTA
The data set is described as follows: Binding affinity to human OT receptor. An outline of the steps: as §1

In the next data set the test system is Muscle tissue. Briefly: Drug uptake in Sprague-Dawley rat muscle at 500 uCi by PET imaging analysis in presence of ornithine vasotocin. Type of data set: ADME, tissue-based. Particulars: in vivo. An outline of the steps: (§2)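 Estradiol benzoate-primed Sprague-Dawley rats (10–12 μg sc in sesame oil, daily for 3 days). The peptide OT antagonist ornithine vasotocin (5 mg/kg) was injected 10 min before the radiotracer to block peripheral receptors. 500 μCi of tracer was injected 30 s into a 45 min emission scan.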

The test system of data set [9] is Brain. The data set is described as follows: Drug uptake in cynomolgus monkey brain at 8.3 mCi, iv after 2 hrs by PET imaging analysis. Type of data set: ADME, organism-based, Macaca fascicularis. To be noted: in vivo. Summed up:
(§3)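 One male cynomolgus monkey (8.91 kg) given an 8.3 mCi iv bolus of radiotracer. PET scan for 2 h from injection, with images summed. Time-activity curves were derived for choroid plexus, muscle and whole brain.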

Data set [10] is described as follows: Drug uptake in cynomolgus monkey muscle at 8.3 mCi, iv after 2 hrs by PET imaging analysis. Type of data set: ADME, organism-based, Macaca fascicularis, Muscle tissue. To be noted: in vivo. An outline of the steps: as §3
Data set [11] is described as follows: Drug uptake in cynomolgus monkey choroid plexus at 8.3 mCi, iv after 2 hrs by PET imaging analysis. Particulars: in vivo. Type of data set: ADME, organism-based, Macaca fascicularis. Summed up:
as §3

Data set [12] can be described thus: Drug uptake in Sprague-Dawley rat amygdala at 500 uCi after 10 mins by PET imaging analysis. Type of data set: ADME, tissue-based. To be noted: in vivo.
A further data set concerns Hypothalamus. Briefly: Drug uptake in Sprague-Dawley rat hypothalamus at 500 uCi after 10 mins by PET imaging analysis. Type of data set: ADME, tissue-based. To be noted: in vivo.
Data set [13] concerns Brain. Briefly: Drug uptake in Sprague-Dawley rat brain at 500 uCi after 10 mins by PET imaging analysis. The data set is classed as ADME, tissue-based. To be noted: in vivo.
A short description of data set [14]: Drug uptake in Sprague-Dawley rat dorsal caudate nucleus at 500 uCi after 10 mins by PET imaging analysis. Type of data set: ADME, tissue-based. Particulars: in vivo.
Data set [15] in a line: Drug uptake in Sprague-Dawley rat pituitary gland at 500 uCi by PET imaging analysis in presence of ornithine vasotocin. Type of data set: ADME. Particulars: in vivo. An outline of the steps: as §2
Data set [16] in a line: Drug uptake in Sprague-Dawley rat pituitary gland at 500 uCi by PET imaging analysis. Type of data set: ADME, tissue-based. To be noted: in vivo.
Data set [17] is described as follows: Lipophilicity, log P of the compound at pH 7.4. The data set is classed as physicochemical. Particulars: buffer.
The subject of data set [18] is Brain. The data set is described as follows: Drug uptake in Sprague-Dawley rat brain at 500 uCi by PET imaging analysis. Type of data set: ADME, tissue-based. Particulars: in vivo.

pIC50, pKi: −log10 of the molar value.

From ChEMBL document CHEMBL2390856, “Carbon-11 N-methyl alkylation of L-368,899 and in vivo PET imaging investigations for neural oxytocin receptors” (Bioorg Med Chem Lett, 2013) come the findings set out here.

Broadly, the bioavailability is the share of a dose that reaches the circulation, judged against a reference dose that is usually intravenous. As a reminder, the pIC50 is the IC50 on a negative log10 scale, so that one unit is a factor of ten. Broadly, the pKi is the negative decadic logarithm of the Ki, by convention in mol/L. The term logD denotes the decadic logarithm of the distribution of all forms, ionised or not, between an organic phase and buffer at a given pH.

Sequence of Vasopressin V2 receptor (Rattus norvegicus, UniProt Q00788) (Q00788 whole entry): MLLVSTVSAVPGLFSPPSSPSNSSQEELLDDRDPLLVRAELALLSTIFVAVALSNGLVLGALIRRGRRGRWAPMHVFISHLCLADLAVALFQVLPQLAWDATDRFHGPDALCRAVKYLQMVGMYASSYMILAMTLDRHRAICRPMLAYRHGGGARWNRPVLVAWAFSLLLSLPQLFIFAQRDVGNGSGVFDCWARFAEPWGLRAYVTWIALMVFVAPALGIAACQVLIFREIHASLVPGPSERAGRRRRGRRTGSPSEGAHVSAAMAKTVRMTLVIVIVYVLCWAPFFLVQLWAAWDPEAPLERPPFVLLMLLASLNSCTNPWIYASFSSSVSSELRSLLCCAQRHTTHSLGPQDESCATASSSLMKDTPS
Sequence of Vasopressin V1a receptor (Homo sapiens, UniProt P37288) (P37288 whole entry): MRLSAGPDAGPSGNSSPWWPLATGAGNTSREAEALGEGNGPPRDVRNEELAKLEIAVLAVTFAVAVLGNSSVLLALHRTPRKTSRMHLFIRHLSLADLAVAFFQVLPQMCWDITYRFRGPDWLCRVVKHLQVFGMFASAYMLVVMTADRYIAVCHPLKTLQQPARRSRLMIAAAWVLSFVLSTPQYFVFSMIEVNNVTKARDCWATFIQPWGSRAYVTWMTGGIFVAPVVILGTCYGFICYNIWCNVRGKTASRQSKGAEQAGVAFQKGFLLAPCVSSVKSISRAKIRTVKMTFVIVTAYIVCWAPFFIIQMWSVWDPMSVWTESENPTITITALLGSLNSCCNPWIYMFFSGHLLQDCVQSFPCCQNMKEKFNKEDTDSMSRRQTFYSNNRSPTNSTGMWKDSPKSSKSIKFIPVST

For `Cc1ccccc1N1CCN(S(=O)(=O)C[C@]23CC[C@H](C[C@@H]2NC(=O)[C@@H](N)CCS(C)(=O)=O)C3(C)C)CC1`, the bioavailability in [1] and in data set [2] was 17% in each case. The pIC50 at Vasopressin V2 receptor [3] is 6.24; on Vasopressin V1a receptor [4], 6.43; on Oxytocin receptor [5], 8.05.

For `CN[C@@H](CCS(C)(=O)=O)C(=O)N[C@H]1C[C@H]2CC[C@]1(CS(=O)(=O)N1CCN(c3ccccc3C)CC1)C2(C)C`, the pKi at Vasopressin V1a receptor [6] was 6.21; at Vasopressin V1b receptor, 5.89; on Vasopressin V2 receptor [7], 6.74; at Oxytocin receptor [8] it was 8.28. In addition, the pIC50 at Vasopressin V2 receptor [3] was 6.46; at Vasopressin V1a receptor [4], 6.49; against Oxytocin receptor [5] it was 8.04.

In the case of `Cc1ccccc1N1CCN(S(=O)(=O)C[C@]23CC[C@H](C[C@@H]2NC(=O)[C@H](CCS(C)(=O)=O)N[11CH3])C3(C)C)CC1`, the Drug uptake entry in the data set with Muscle tissue is on record as “Active”; with Brain [9], “Not Active”; in data set [10], “Active”; in data set [11], “Active”; in data set [12], “Active”; with Hypothalamus it was “Active”. The Drug uptake entry (in the data set on Brain [13]; in data set [14]; in [15]; in data set [16]; with Brain [18]) was “Active” throughout. The molecule also returned a logD in data set [17] of 2.62.
